From ChEMBL document CHEMBL4382237, “Design, Synthesis, and Biological Evaluation of 2-Nitroimidazopyrazin-one/-es with Antitubercular and Antiparasitic Activity” (J Med Chem, 2018)
≈ marks a conversion by molar mass, not a printed value.

Experiments:
[1] = Apparent permeability across apical to basolateral side in human Caco2 cells assessed as mean drug recovery at 2 uM after 2 hrs by lucifer yellow dye-based LC-MS/MS analysis; details: caco-2, 2 h
Giardia intestinalis = test: Antiparasitic activity against Giardia lamblia WB trophozoites after 24 to 48 hrs by CellTiter-Glo luminescent cell viability assay; details: Giardia duodenalis
[2] = tested on: Mycobacterium tuberculosis; test: Antibacterial activity against Mycobacterium tuberculosis H37Rv after 5 days under normoxic condition by resazurin dye-based fluorescence assay; format: functional, organism-based; details: for IC50: Mycobacterium tuberculosis, H37Rv, 120 h
Procedure, shortened: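 H37Rv grown in 7H9/ADC/glycerol/Tyloxapol to mid-exponential phase, diluted to OD600 0.001 (~2 x 10^4 CFU/mL) in 7H9S with serially diluted compound. Incubated 5 days at 37 °C, then resazurin and Tween-80 added. Fluorescence (ex 530/em 590 nm) read after 24 h, normalised to no-drug and no-bacteria wells.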

[3] = tested on: Mycobacterium tuberculosis; test: Antibacterial activity against non-replicating Mycobacterium tuberculosis H37Rv after 5 days under hypoxic condition by resazurin dye-based fluorescence assay; format: functional; details: 120 h
Procedure, shortened: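 Same H37Rv inoculum (OD600 0.001, ~2 x 10^4 CFU/mL) in 7H9S with serially diluted compound. Plates held 5 days at 0.1% oxygen, then resazurin plus Tween-80 added.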

[4] = tested on: Trypanosoma brucei brucei; test: Antiparasitic activity against bloodstream form of Trypanosoma brucei brucei strain 427 after 48 hrs by resazurin dye-based assay; format: functional, organism-based; details: strain 427, 48 h
Staphylococcus aureus = test: Antibacterial activity against methicillin-resistant Staphylococcus aureus ATCC […] by broth microdilution assay; format: functional
Escherichia coli = test: Antibacterial activity against Escherichia coli ATCC 25922 by broth microdilution assay; format: functional
Procedure, shortened: (§1)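 Broth microdilution run essentially per an earlier report. MIC taken as the lowest concentration with no visible growth. Replicates typically agreed within one 2-fold dilution. The median MIC is reported, with a range where the median fell between two tested concentrations.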

Klebsiella pneumoniae = test: Antibacterial activity against Klebsiella pneumoniae 700603 by broth microdilution assay; format: functional; procedure, shortened: as §1
Acinetobacter baumannii = test: Antibacterial activity against Acinetobacter baumannii ATCC 19606 by broth microdilution assay; format: functional; details: ATCC 19606 = CIP 70.34 = JCM 6841; procedure, shortened: as §1
Pseudomonas aeruginosa = test: Antibacterial activity against Pseudomonas aeruginosa ATCC 27853 by broth microdilution assay; format: functional; procedure, shortened: as §1
Candida albicans = test: Antifungal activity against Candida albicans ATCC 90028 by broth microdilution assay; format: functional; procedure, shortened: as §1
Cryptococcus neoformans = test: Antifungal activity against Cryptococcus neoformans H99 ATCC […] broth microdilution assay; format: functional; details: var. grubii H99 ATCC 208821; procedure, shortened: as §1
HEK293 = test: Cytotoxicity against HEK293 cells after 24 hrs by resazurin dye-based fluorescence assay; format: cell-based; details: human, hek293, 24 h
Procedure, shortened: (§2)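 HEK293 (3000/well) and HepG2 (5000/well) were grown 24 h in DMEM with 10% FBS at 37 °C, 5% CO2. Cells were then exposed 24 h to a dilution series up to 100 µM (0.5% DMSO). 5 µM resazurin was added for 2 h, read at ex 560/em 590. 1% Triton X-100 served as lysis control. CC50 was derived from the curves.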

HepG2 = test: Cytotoxicity against human HepG2 cells after 24 hrs by resazurin dye-based fluorescence assay; format: cell-based; details: hepg2, 24 h; procedure, shortened: as §2
[5] = Metabolic stability in human liver microsomes assessed as parent compound remaining at 3 uM after 2 hrs by LC-MS/MS analysis
[6] = Metabolic stability in CD-1 mouse liver microsomes assessed as parent compound remaining at 3 uM after 2 hrs by LC-MS/MS analysis
[7] = tested on: Mycobacterium tuberculosis; test: Antibacterial activity against Mycobacterium tuberculosis H37Rv assessed as inhibition of bacterial growth at 32 ug/ml after 5 days under normoxic condition by resazurin dye-based fluorescence assay relative to control; format: functional; details: 120 h, read-out: GI
[8] = tested on: Trypanosoma brucei brucei; test: Antiparasitic activity against bloodstream form of Trypanosoma brucei brucei strain 427 assessed as inhibition of parasitic growth at 40 uM after 48 hrs by resazurin dye-based assay relative to control; format: functional; details: strain 427, 48 h, read-out: GI
Entamoeba histolytica = test: Antiparasitic activity against Entamoeba histolytica HM-1:IMSS trophozoites after 24 to 48 hrs by CellTiter-Glo luminescent cell viability assay; format: functional, organism-based
Procedure, shortened: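 Axenic trophozoites were kept in TYI-S-33 with penicillin (100 U/mL) and streptomycin (100 µg/mL) and harvested in log phase. 5000 parasites per well were exposed to a final 8-point two-fold series of 0.39–50 µM, from 10 mM DMSO stocks. Plates were incubated 24–48 h at 37 °C under anaerobic conditions. ATP luminescence viability was read in triplicate. Percent inhibition is given at the highest concentration tested.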

[9] = Metabolic stability in human plasma assessed as parent compound remaining at 3 uM after 2 hrs by LC-MS/MS analysis
[10] = Metabolic stability in CD-1 mouse plasma assessed as parent compound remaining at 3 uM after 2 hrs by LC-MS/MS analysis
physchem [11] = details: water
physchem [12] = details: PBS, pH 7.4
Clostridioides difficile = test: Antibacterial activity against Clostridium difficile 630 ATCC BAA-1382 by broth microdilution assay; format: functional; procedure, shortened: as §1

Row | Structure (SMILES) | IC50 (Giardia intestinalis) [µM] | IC50 (Giardia intestinalis; read-out: pIC50 (converted)) [µM] | MIC [2] [µg/mL] | MIC [3] [µg/mL] | IC50 ([4]; read-out: IC50) [µM] | IC50 ([4]; read-out: pIC50 (converted)) [µM] | MIC (Staphylococcus aureus) [µg/mL] | MIC (Escherichia coli) [µg/mL] | MIC (Klebsiella pneumoniae) [µg/mL] | MIC (Acinetobacter baumannii) [µg/mL] | MIC (Pseudomonas aeruginosa) [µg/mL] | MIC (Candida albicans) [µg/mL] | MIC (Cryptococcus neoformans) [µg/mL] | CC50 (HEK293) [µM] | CC50 (HepG2) [µM] | IC50 (Entamoeba histolytica; read-out: IC50) [µM] | further results
1 | CC(C)NCC(O)COc1cccc2ccccc12 (stereo not given) [PROPRANOLOL] |  |  |  |  |  |  |  |  |  |  |  |  |  |  |  |  | Drug recovery [1]: 70%
2 | O=c1c2nc([N+](=O)[O-])cn2ccn1Cc1ccccc1OC(F)(F)F | 8.2 | 7.94 | 1 (≈ 2.82 µM) | 8 (≈ 22.6 µM) | 6 | 6.31 | > 32 | > 32 | > 32 | > 32 | > 32 | > 32 | > 32 | > 100 | > 100 |  | Stability [5]: > 99%; Stability [6]: > 99%
3 | O=c1c2nc([N+](=O)[O-])cn2ccn1CCc1ccc(OC(F)(F)F)cc1 | 1.6 | 1.58 |  | > 32 |  |  | > 32 | > 32 | > 32 | > 32 | > 32 | > 32 | > 32 | > 100 | > 100 |  | IC50 [2]: 8 µM; inhibition of growth at 32 µg/mL [7]: 70%; inhibition of growth at 40 µM [8]: 44%
4 | O=[N+]([O-])c1cn2ccnc(OCCc3ccc(OC(F)(F)F)cc3)c2n1 | 5.2 | 5.01 | >32 | > 32 |  |  | > 32 | > 32 | > 32 | > 32 | > 32 | > 32 | > 32 | > 100 | > 100 | 7.8 | 
5 | CC1CC(OC(=O)C(O)c2ccccc2)CC(C)(C)N1C (stereo not given) [EUCATROPINE] |  |  |  |  |  |  |  |  |  |  |  |  |  |  |  |  | Stability [9]: 21%
6 | Cc1ccc(CCn2ccn3cc([N+](=O)[O-])nc3c2=O)cc1 | 3.2 | 3.16 |  | > 32 | > 40 | > 39.8 | > 32 | > 32 | > 32 | > 32 | > 32 | > 32 | > 32 | > 100 | > 100 |  | IC50 [2]: 4 µM; inhibition of growth at 32 µg/mL [7]: 78%
7 | O=C(Cn1ccn2cc([N+](=O)[O-])nc2c1=O)N1CCOCC1 | > 50 | > 50.1 | >32 | > 32 | 4.1 | 3.98 | > 32 | > 32 | > 32 | > 32 | > 32 | > 32 | > 32 | > 100 | > 100 |  | 
8 | O=c1[nH]ccn2cc([N+](=O)[O-])nc12 | > 25 | > 25.1 | >32 | > 32 |  |  | > 32 | > 32 | > 32 | > 32 | > 32 | > 32 | > 32 | > 100 | > 100 |  | inhibition of growth at 40 µM [8]: 97%
9 | Cc1nc(OCc2ccc(OC(F)(F)F)cc2)c2nc([N+](=O)[O-])cn2c1C | 8.6 | 7.94 | >32 | > 32 | 10 | 10 |  |  |  |  |  |  |  |  |  | 17 | IC50 (Entamoeba histolytica; read-out: pIC50 (converted)): 15.8 µM; Stability [5]: 44%; Stability [6]: < 0.5%; Stability [9]: > 99%; Stability [10]: > 99%
10 | NC(=O)Cn1ccn2cc([N+](=O)[O-])nc2c1=O | > 50 | > 50.1 | >32 | > 32 | > 40 | > 39.8 | > 32 | > 32 | > 32 | > 32 | > 32 | > 32 | > 32 | > 100 | > 100 |  | 
11 | O=c1[nH]c(-c2ccccc2)cn2cc([N+](=O)[O-])nc12 | 10 | 10 | >32 | > 32 | 0.22 | 0.2 |  |  |  |  |  |  |  |  |  | > 25 | IC50 (Entamoeba histolytica; read-out: pIC50 (converted)): > 25.1 µM; solubility kinetic at 24 h, 200 µM (physchem [11]): 27 µM (≈ 6.92 µg/mL); solubility kinetic at 24 h, 200 µM (physchem [12]): 17 µM (≈ 4.36 µg/mL)
12 | O=C(NO)c1nc([N+](=O)[O-])cn1Cc1ccc(OC(F)(F)F)cc1 | 2.7 to 7.5 |  | >32 | > 32 |  |  |  |  |  |  |  |  |  |  |  | 10 to 45 | MIC (Clostridioides difficile): 16 to 64 µg/mL (≈ 46.2 to 185 µM); inhibition of growth at 32 µg/mL [7]: 60 to 75%
13 | O=c1c2nc([N+](=O)[O-])cn2ccn1Cc1ccc(F)cc1F | > 50 | > 50.1 | 16 to 32 | > 32 | > 40 | > 39.8 | > 32 | > 32 | > 32 | > 32 | > 32 | > 32 | > 32 | > 100 | > 100 |  | 
14 | O=C(NCc1ccc(OC(F)(F)F)cc1)c1ncc([N+](=O)[O-])[nH]1 | 0.2 to 0.5 |  | >32 | > 32 |  |  |  |  |  |  |  |  |  |  |  | 2.2 to 4.5 | MIC (Clostridioides difficile): 4 to 16 µg/mL (≈ 12.1 to 48.5 µM); inhibition of growth at 32 µg/mL [7]: 60 to 75%
15 | CC(c1ccc(F)cc1)n1ccn2cc([N+](=O)[O-])nc2c1=O (stereo not given) | 2.1 | 2 | 0.5 (≈ 1.65 µM) | 4 to 6.3 (≈ 13.2 to 20.8 µM) |  |  | > 32 | > 32 | > 32 | > 32 | > 32 | > 32 | > 32 | > 100 | > 100 |  | inhibition of growth at 40 µM [8]: 94%
16 | Cc1ccc(Cn2ccn3cc([N+](=O)[O-])nc3c2=O)cc1 | 3.4 | 3.16 |  |  |  |  | > 32 | > 32 | > 32 | > 32 | > 32 | > 32 | > 32 |  |  | > 50 | MIC (Clostridioides difficile): > 64 µg/mL; Stability [5]: 97%; Stability [6]: 96%; Stability [9]: > 99%; Stability [10]: > 99%
17 | O=[N+]([O-])c1cn2ccnc(OCc3ccccc3OC(F)(F)F)c2n1 | 12 | 12.6 | >32 | > 32 | > 40 | > 39.8 | > 32 | > 32 | > 32 | > 32 | > 32 | > 32 | > 32 | > 100 | > 100 |  | Stability [5]: 51%; Stability [6]: < 0.5%
18 | O=c1c2nc([N+](=O)[O-])cn2ccn1Cc1ccccn1 | 14 | 15.8 | >32 | > 32 | 9.7 | 10 | > 32 | > 32 | > 32 | > 32 | > 32 | > 32 | > 32 | > 100 | > 100 |  | solubility kinetic at 24 h, 200 µM (physchem [11]): 176 µM (≈ 47.7 µg/mL); solubility kinetic at 24 h, 200 µM (physchem [12]): 184 µM (≈ 49.9 µg/mL)
